# From PubChem
# TRPC4 block: blocks the mouse TRPC4 cation channel; Q9QUQ5; HEK293 TRPC4beta/mu-opioid, DAMGO-evoked Fluo4 calcium flux; hits give low values; B-score at 10 µM; actives 0.39% (n = 300,000);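 active means B-score over 3 SD under the library average, no early fluorescence shift, positive overall ratio signal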
# Target sequence (Q9QUQ5 whole entry, looked up): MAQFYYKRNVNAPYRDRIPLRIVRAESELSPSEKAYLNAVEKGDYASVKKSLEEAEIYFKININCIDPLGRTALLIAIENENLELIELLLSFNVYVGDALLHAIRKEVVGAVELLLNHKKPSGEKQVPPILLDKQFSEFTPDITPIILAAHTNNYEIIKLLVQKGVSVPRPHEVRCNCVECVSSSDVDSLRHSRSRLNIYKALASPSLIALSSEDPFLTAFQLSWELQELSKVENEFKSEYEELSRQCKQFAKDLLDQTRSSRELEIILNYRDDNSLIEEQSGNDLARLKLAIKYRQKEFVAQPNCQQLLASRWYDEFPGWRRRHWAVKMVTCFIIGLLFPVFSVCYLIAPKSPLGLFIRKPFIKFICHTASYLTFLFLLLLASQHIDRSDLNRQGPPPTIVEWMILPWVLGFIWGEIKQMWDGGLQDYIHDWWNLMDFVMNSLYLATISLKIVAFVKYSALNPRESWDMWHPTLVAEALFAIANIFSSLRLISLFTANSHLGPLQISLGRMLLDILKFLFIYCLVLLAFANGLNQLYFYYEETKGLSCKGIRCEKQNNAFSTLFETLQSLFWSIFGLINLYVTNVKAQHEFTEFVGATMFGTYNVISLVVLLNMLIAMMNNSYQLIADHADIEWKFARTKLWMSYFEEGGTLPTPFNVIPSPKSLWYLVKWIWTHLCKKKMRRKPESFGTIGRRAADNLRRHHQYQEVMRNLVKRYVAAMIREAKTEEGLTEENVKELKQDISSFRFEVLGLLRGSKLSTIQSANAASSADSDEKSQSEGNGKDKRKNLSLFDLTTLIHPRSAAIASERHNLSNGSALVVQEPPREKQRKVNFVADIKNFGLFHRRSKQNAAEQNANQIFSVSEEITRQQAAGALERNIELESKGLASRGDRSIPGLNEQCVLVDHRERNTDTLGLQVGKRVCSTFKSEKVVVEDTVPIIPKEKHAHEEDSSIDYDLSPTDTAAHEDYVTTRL
#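 Signal: kinetic Fluo4 fluorescence imaging of calcium influx. Material: stable TRPC4beta/mu-opioid receptor HEK293 cells. Probe or stimulus: DAMGO in two steps, submaximal then maximal.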
# TRPC6 activator: activates the mouse TRPC6 cation channel | Q61143 | HEK293-TRPC6 membrane potential dye fluorescence; hits give high values | B-score at 10 µM | actives 0.13% (n = 310,000);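 active means B-score of the integrated fluorescence ratio above library mean plus 3 SD, and starting fluorescence ratio within library mean plus 5 SD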;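 further: higher score means more depolarization so channel activation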
# TRPC4 act: activators of mouse TRPC4 channel. Q9QUQ5. HEK293 TRPC4beta/mu-opioid, Fluo4 calcium fluorescence; hits give high values. B-score at 10 µM. actives 0.49% (n = 310,000). AID 2237;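 active means B-score above 5 SD of library B-scores, and initial fluorescence ratio not above library mean plus 5 SD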;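 further: positive B-score marks a calcium rise read as TRPC4 activation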
#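 Assay system – TRPC4beta and mu-opioid receptor HEK293 stable cells · Measured by – Fluo4 fluorescence, kinetic · Schedule – dye loading 45 min room temperature, 110 s kinetic read · Read-out – B-scored integrated calcium fluorescence ratio · Controls – buffer and maximal DAMGO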
# TRPC4 potent: TRPC4 (mouse) allosteric potentiation. B-score at 10 µM. Q9QUQ5. actives 0.42% (n = 310,000). HEK293 TRPC4beta/mu-opioid, DAMGO EC20, Fluo-4 Ca2+ flux; hits give high values;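 active means B-score of calcium response area above 5 SD of library B-scores, with initial fluorescence ratio within 5 SD of library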
# Platelet DG rel: modulates dense granule release in human platelets. actives 0.22% (n = 300,000). inhibition, %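 (compounds screened at 7.5 µM in platelet-rich plasma)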. AID 1663. human platelet-rich plasma, SFLLRN dense granule ATP release, luminescence;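 active means mean replicate score, as percent of positive control, at or above 50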
# TRPC6 inh: mouse TRPC6 channel inhibition | Q61143 | AID 2553 | HEK293-TRPC6, membrane potential dye, ACh-evoked depolarization; hits give low values | actives 1.1% (n = 310,000) | B-score at 10 µM;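 active means B-score under library mean minus 3 SD, initial fluorescence not abnormally high, positive integrated signal ratio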;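 further: B-score derived from integrated fluorescence ratio over the kinetic read; more negative B-score means stronger inhibition of depolarization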
# TRPC4 spec 2: second selectivity test of TRPC6 inhibitors: effect on mouse TRPC4; inhibition, % at 10 µM; actives 42% (n = 920); AID 2776; HEK293 TRPC4/MOR, membrane potential dye fluorescence; channel activated by saturating DAMGO dose; shares compounds with TRPC6 inh;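 active means compounds whose fluorescence signal differed from control wells by over 3 SD, either direction, in both duplicate plates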
# TRPC4 spec: selectivity of TRPC6 inhibitors: effect on mouse TRPC4; shares compounds with TRPC6 inh; HEK293 TRPC4/mu-opioid, membrane potential fluorescence; activity change, negative = inhibition, % at 10 µM; actives 61% (n = 920); AID 2777;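 active means rise or fall in signal beyond 3 SD of buffer-only wells in both replicate plates, either sign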;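 further: integrated kinetic ratio of fluorescence range over baseline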
# HEK293 MPD ctr 2-1: second check of TRPC6 inhibitor effects in parental HEK293 cells. shares compounds with TRPC6 inh. actives 31% (n = 920). AID 2779. parental HEK293 membrane potential dye fluorescence; maximal acetylcholine challenge after compound addition. signal change vs control, % at 10 µM;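 active means membrane potential signal moving either way by over 3 SD of the maximum-effect control, in both duplicate plates, meaning non-specific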
# HEK293 MPD ctr-1: checks TRPC6 inhibitor effects in parental HEK293 cells; shares compounds with TRPC6 inh; parental HEK293 membrane potential dye fluorescence; membrane potential signal change, % at 10 µM; actives 60% (n = 920); AID 2780;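 active means membrane potential signal shifting up or down by more than 3 SD of buffer-only wells, on both duplicate plates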
# HEK293 MPD ctr-2: parental HEK293 nonspecific activity of TRPC6 modulators. membrane potential signal change, % at 10 µM. AID 488924. membrane potential dye fluorescence. actives 51% (n = 2,400). shares compounds with TRPC6 inh;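 active means membrane potential signal moves up or down beyond 5 SD from buffer-only wells, on both duplicate plates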
# HEK293 MPD ctr 2-2: second check of TRPC6 modulator effects in parental HEK293 cells; shares compounds with TRPC6 inh; membrane potential dye fluorescence; after compound, maximal acetylcholine stimulation; inhibition, % at 10 µM; actives 14% (n = 2,400); AID 488926;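 active means membrane potential signal drops by more than 5 SD from the mean control signal, in both duplicate plates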
# TRPC4/MOR mod: selectivity of TRPC6 modulators against mouse TRPC4; AID 488927; actives 69% (n = 2,400); percent change from control (negative = decrease, positive = increase), % at 10 µM; HEK293 TRPC4/mu-opioid, membrane potential fluorescence; shares compounds with TRPC6 inh;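 active means membrane potential signal moved up or down beyond 5 SD of buffer control wells, in both duplicate plates, actives on both sides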
# TRPC4 ctr inh 2: mouse TRPC4 off-target activity of TRPC6 modulators, second screen; actives 55% (n = 2,400); shares compounds with TRPC6 inh; inhibition, % at 10 µM; HEK293 TRPC4/mu-opioid, membrane potential dye fluorescence; stimulated with maximal-effect DAMGO;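 active means drop in membrane potential signal beyond 5 SD of the control wells in both duplicate plates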;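 further: TRPC4 counter screen for TRPC6 hits run under conditions tuned for TRPC6 not TRPC4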
# TRPC6 inh conf: confirmation of mouse TRPC6 inhibitors. shares compounds with TRPC6 inh. HEK293-TRPC6, membrane potential dye, ACh-evoked depolarization. inhibition, % at 10 µM. actives 43% (n = 3,300). AID 488960;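 active means fluorescence ratio falls more than 5 SD below the full-stimulation control mean, in both duplicate runs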;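 further: integrated fluorescence ratio of peak minus minimum over baseline after agonist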
# TRPC6 act confirm: confirmation of mouse TRPC6 activators | shares compounds with TRPC6 inh | activation, % at 10 µM | HEK293-TRPC6 membrane potential dye fluorescence, FDSS | AID 488961 | actives 11% (n = 2,800);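 active means ratio signal rise beyond 5 SD above unstimulated control wells' mean, seen in both duplicate runs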
# Hits are given with their value; i = inactive; nt = no result given. Rows were chosen to be rich in hits. Some 2.5% of all compounds tested hit in one or more screens of this group.
SMILES,TRPC4 block,TRPC6 activator,TRPC4 act,TRPC4 potent,Platelet DG rel,TRPC6 inh,HEK293 MPD ctr-2,HEK293 MPD ctr 2-2,TRPC4/MOR mod,TRPC4 ctr inh 2,TRPC6 inh conf,TRPC6 act confirm,others
Cc1nnsc1C(=O)N/N=C/c1ccc2ccccc2c1O,i,i,i,i,i,-7.6,nt,nt,nt,nt,i,nt,TRPC4 spec 2=i;TRPC4 spec=27%;HEK293 MPD ctr 2-1=-47%;HEK293 MPD ctr-1=19%
Cc1ccc(S(=O)(=O)N2CCN(C(=O)C3=COCCO3)CC2)cc1C,i,i,i,i,i,-7,nt,nt,nt,nt,i,i,TRPC4 spec 2=i;TRPC4 spec=-0.7%;HEK293 MPD ctr 2-1=i;HEK293 MPD ctr-1=i
COc1ccc(Cl)cc1NC(=O)CNC(c1ccccc1)c1ccccc1,i,i,i,i,i,i,nt,nt,nt,nt,nt,nt,
COc1ccc(OC)c(Nc2c3ccccc3nc3ccccc23)c1,-6,i,i,i,i,-6,-182%,i,-30%,70%,53%,i,
O=C(Nc1ccc2c(c1)OCCO2)c1ccc(NC(=O)C2CCCO2)cc1 (stereo unspecified),i,i,i,i,i,-5.2,i,i,i,i,i,i,
Cc1ccc(C(OCC(C)(C)C[N+](C)(C)C)c2ccccc2)cc1 (stereo unspecified),i,i,i,i,i,-8.08,nt,nt,nt,nt,i,i,TRPC4 spec 2=i;TRPC4 spec=i;HEK293 MPD ctr 2-1=19.0%;HEK293 MPD ctr-1=i
Cc1cccc(C)c1OCCNC(=O)c1ccc2ccccc2n1,i,12,i,i,i,-13,150%,i,i,44%,91%,78%,
Cc1onc(-c2ccccc2)c1C(=O)NC(=S)NNC(=O)c1ccc(O)cc1O,i,i,i,i,i,i,nt,nt,nt,nt,nt,nt,
COc1cccc(/C=N/Nc2ccccc2C(=O)O)c1O,i,i,i,i,i,i,nt,nt,nt,nt,nt,nt,
Cc1cc(Cl)ccc1C(=O)C1CCCN(C(=O)c2cnsn2)C1 (stereo unspecified),i,i,i,i,i,-6.7,nt,nt,nt,nt,i,nt,TRPC4 spec 2=i;TRPC4 spec=26%;HEK293 MPD ctr 2-1=i;HEK293 MPD ctr-1=18%
COc1ccc(OC)c(-c2nc(C(=O)NCCCN3CCOCC3)cc3c2[nH]c2ccccc23)c1,i,i,i,i,i,-6,i,i,i,48%,i,i,
COCCCN(CC(=O)NCc1ccccc1)S(=O)(=O)c1ccc(C)cc1,i,i,i,i,i,-6.3,i,i,i,i,i,i,
CC1CCN(C(=O)c2ccc(COc3ccccc3Cl)o2)CC1,i,i,i,i,i,-6.2,121%,i,25%,i,i,i,
CC(C)(C)OC(=O)NC1CCN(S(=O)(=O)c2ccc3c(c2)OCCO3)CC1,i,i,i,i,i,i,nt,nt,nt,nt,nt,nt,
CC(C)OCCCNC(=O)COc1ccc2oc3c(c2c1)CCCC3,i,i,i,i,i,i,nt,nt,nt,nt,nt,nt,
Cc1c(CCOC(=O)C2C3CC4CC(C3)CC2C4)sc[n+]1CC(=O)c1ccc(Br)cc1 (stereo unspecified),i,i,i,i,i,i,nt,nt,nt,nt,nt,nt,
CN1CCc2c(sc3c2c(=O)n(-c2ccccc2)c2n[nH]c(=S)n32)C1,i,i,i,i,i,i,nt,nt,nt,nt,nt,nt,
CCc1ccc(NC(=O)C2CCCN(S(=O)(=O)c3cnc[nH]3)C2)cc1 (stereo unspecified),i,i,i,i,i,-6.1,i,i,i,i,i,i,
COc1ccc(-c2nn(-c3ccccc3C)cc2CNCCc2cnc[nH]2)cc1F,i,i,i,i,i,i,nt,nt,nt,nt,nt,nt,
COc1ccc(COc2cc(-c3cccc(OC)c3)nc3ccc(N)cc23)cc1,i,i,i,i,i,-8.3,nt,nt,nt,nt,i,i,TRPC4 spec 2=i;TRPC4 spec=-9.5%;HEK293 MPD ctr 2-1=i;HEK293 MPD ctr-1=i
CCCN(CC1CC1)C(=O)CCc1nnc(CCc2c[nH]c3ccccc23)o1,i,i,i,i,i,-6.8,nt,nt,nt,nt,i,i,TRPC4 spec 2=i;TRPC4 spec=2.7%;HEK293 MPD ctr 2-1=i;HEK293 MPD ctr-1=0.9%
COc1ccc(-c2nc3cnccn3c2Nc2ccc(C)cc2)cc1,i,i,i,i,i,-6.2,-70%,i,-16%,84%,61%,i,
CCOCCCNc1nc2nc3ccc(C)cn3c(=O)c2cc1C(=O)NCC1CCCO1 (stereo unspecified),i,i,i,i,i,-5.5,149%,61%,24%,i,i,nt,
OCCNc1nc(-c2ccccc2)nc2ccccc12,i,i,i,i,i,i,nt,nt,nt,nt,nt,nt,
CCN1CCc2c(OCc3ccccc3)cccc2C1=O,i,i,i,i,i,-5.6,126%,i,21%,i,i,nt,
SMILES,TRPC4 block,TRPC6 activator,TRPC4 act,TRPC4 potent,Platelet DG rel,TRPC6 inh,HEK293 MPD ctr-2,HEK293 MPD ctr 2-2,TRPC4/MOR mod,TRPC4 ctr inh 2,TRPC6 inh conf,TRPC6 act confirm,others
CO[C@@H]1O[C@@H]2COC(c3ccccc3)O[C@@H]2[C@@H](OC)[C@@H]1O (stereo partly specified),i,i,i,i,i,i,nt,nt,nt,nt,nt,nt,
O=C(C1COc2ccccc2O1)N1CCN(c2ccccc2Cl)CC1 (stereo unspecified),i,i,i,i,i,i,nt,nt,nt,nt,nt,nt,
CCc1ccc(N2CC(C)Cn3c2nc2c3c(=O)[nH]c(=O)n2C)cc1 (stereo unspecified),i,i,i,i,i,i,nt,nt,nt,nt,nt,nt,
COc1ccc(C2NC(=O)NC(O)(C(F)(F)F)C2C(=O)c2ccc(C)cc2)cc1 (stereo unspecified),i,i,i,i,i,-9.6,nt,nt,nt,nt,65%,i,TRPC4 spec 2=i;TRPC4 spec=i;HEK293 MPD ctr 2-1=14%;HEK293 MPD ctr-1=i
CCc1ccc(OCC(=O)Nc2cccc3c2CCCC3)cc1,i,i,i,i,i,-5.04,i,i,i,i,i,i,
CCN1CCN(c2ccc(S(=O)(=O)N3CCCCC3)cc2NC(=O)c2ccc([N+](=O)[O-])o2)CC1,i,i,i,i,i,-7.5,-130%,i,-30%,54%,i,i,
